# Data taken from ChEMBL document CHEMBL2046351, “Discovery of cyclic sulfone hydroxyethylamines as potent and selective β-site APP-cleaving enzyme 1 (BACE1) inhibitors: structure-based design and in vivo reduction of amyloid β-peptides” (J Med Chem, 2012).
# Experiments:
# Type in all cases: ADME, organism-based
# [1] = Drug uptake in C57BL/6 mouse blood at 6 umol/kg, po dosed in HS15/propylenglycol/citrate buffer, pH 4.75, 50 mM (10/5/85, v/v/v) measured 4 hrs post dosing by LC/MS/MS analysis; conditions: read-out: Drug uptake
# Method in brief: (§1)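 Male C57BL/6 mice dosed by oral gavage, 10 mL/kg. Blood sampled 0.25, 0.5, 1, 2, 4, 6 h; brain at 1 and/or 4 h; n = 3 per time. Blood acetonitrile-precipitated, brain water-homogenized then precipitated; LC-MS/MS with weighted linear calibration.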
# [2] = Ratio of drug uptake in brain to blood in C57BL/6 mouse at 60 umol/kg, po dosed in HS15/propylenglycol/citrate buffer, pH 4.75, 50 mM (10/5/85, v/v/v) measured 4 hrs post dosing by LC/MS/MS analysis
# Method in brief: (§2)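 Male C57BL/6 mice received the dose by oral gavage at 10 mL/kg. Blood and brain were collected at 1 and/or 4 h postdose. Brain was homogenised in water, and both matrices were extracted by acetonitrile precipitation and quantified by LC-MS/MS. The ratio is mean brain (nmol/g) over mean blood (nmol/mL) concentration, n = 3.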
# [3] = Drug uptake in C57BL/6 mouse blood at 60 umol/kg, po dosed in HS15/propylenglycol/citrate buffer, pH 4.75, 50 mM (10/5/85, v/v/v) measured 1 hr post dosing by LC/MS/MS analysis; conditions: read-out: Drug uptake; method in brief: as §1
# [4] = Ratio of drug uptake in brain to blood in C57BL/6 mouse at 6 umol/kg, po dosed in HS15/propylenglycol/citrate buffer, pH 4.75, 50 mM (10/5/85, v/v/v) measured 4 hrs post dosing by LC/MS/MS analysis; method in brief: as §2
# Brain [5] = assay: Drug uptake in C57BL/6 mouse brain at 6 umol/kg, po dosed in HS15/propylenglycol/citrate buffer, pH 4.75, 50 mM (10/5/85, v/v/v) measured 4 hrs post dosing by LC/MS/MS analysis; conditions: in vivo, pH 4.75, 4 h; method in brief: as §1
# Brain [6] = assay: Drug uptake in C57BL/6 mouse brain at 60 umol/kg, po dosed in HS15/propylenglycol/citrate buffer, pH 4.75, 50 mM (10/5/85, v/v/v) measured 4 hrs post dosing by LC/MS/MS analysis; conditions: in vivo, pH 4.75, 4 h; method in brief: as §1
# [7] = Drug uptake in C57BL/6 mouse blood at 6 umol/kg, po dosed in HS15/propylenglycol/citrate buffer, pH 4.75, 50 mM (10/5/85, v/v/v) measured 1 hr post dosing by LC/MS/MS analysis; conditions: read-out: Drug uptake; method in brief: as §1
# Brain [8] = assay: Drug uptake in C57BL/6 mouse brain at 6 umol/kg, po dosed in HS15/propylenglycol/citrate buffer, pH 4.75, 50 mM (10/5/85, v/v/v) measured 1 hr post dosing by LC/MS/MS analysis; conditions: in vivo, pH 4.75, 1 h; method in brief: as §1
# [9] = Ratio of drug uptake in brain to blood in C57BL/6 mouse at 60 umol/kg, po dosed in HS15/propylenglycol/citrate buffer, pH 4.75, 50 mM (10/5/85, v/v/v) measured 1 hr post dosing by LC/MS/MS analysis; method in brief: as §2
# [10] = Ratio of drug uptake in brain to blood in C57BL/6 mouse at 6 umol/kg, po dosed in HS15/propylenglycol/citrate buffer, pH 4.75, 50 mM (10/5/85, v/v/v) measured 1 hr post dosing by LC/MS/MS analysis; method in brief: as §2
# [11] = AUC (0 to infinity) in C57BL/6 mouse at 60 umol/kg, po dosed in carboxymethyl cellulose 0.5% w/v in water/Tween 80 (99.5/0.5, v/v) by LC/MS/MS analysis; parameters: dose 60 umol/kg, route oral, time infinity; conditions: in vivo
# Method in brief: (§3)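 Male C57BL/6 mice were dosed by oral gavage at 10 mL/kg. Blood was sampled at 0.25, 0.5, 1, 2, 4 and 6 h postdose, extracted by acetonitrile precipitation and quantified by LC-MS/MS (typical LLOQ 0.4 ng/mL). AUCinf was obtained by noncompartmental analysis of concentration–time profiles, weighting 1/Y, with at least three terminal log-linear points.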
# [12] = Ratio of drug uptake in brain to blood in C57BL/6 mouse at 60 umol/kg, po dosed in carboxymethyl cellulose 0.5% w/v in water/Tween 80 (99.5/0.5, v/v) measured 1 hr post dosing by LC/MS/MS analysis; method in brief: as §1
# [13] = Drug uptake in C57BL/6 mouse blood at 60 umol/kg, po dosed in carboxymethyl cellulose 0.5% w/v in water/Tween 80 (99.5/0.5, v/v) measured 1 hr post dosing by LC/MS/MS analysis; conditions: read-out: Drug uptake; method in brief: as §1
# [14] = Drug uptake in C57BL/6 mouse blood at 2 umol/kg, iv dosed in N-methyl pyrrolidone/blank plasma (10:90 v/v) measured 4 hrs post dosing by LC/MS/MS analysis; conditions: read-out: Drug uptake
# Method in brief: (§4)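 Male C57BL/6 mice, saphenous vein injection under light anesthesia, 5 mL/kg. Blood at 5, 30 min and 1, 2, 4, 6, 8 h; brain at 5 min, 1, 4, 8 h; n = 3/time. LC-MS/MS after acetonitrile precipitation (brain water-homogenized). Noncompartmental analysis, 1/Y weighting, terminal slope from ≥3 points.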
# Brain [15] = assay: Drug uptake in C57BL/6 mouse brain at 60 umol/kg, po dosed in carboxymethyl cellulose 0.5% w/v in water/Tween 80 (99.5/0.5, v/v) measured 4 hrs post dosing by LC/MS/MS analysis; conditions: in vivo; method in brief: as §1
# [16] = AUC (0 to infinity) in C57BL/6 mouse at 6 umol/kg, po dosed in carboxymethyl cellulose 0.5% w/v in water/Tween 80 (99.5/0.5, v/v) by LC/MS/MS analysis; parameters: dose 6 umol/kg, time infinity, route oral; conditions: in vivo; method in brief: as §3
# Brain [17] = assay: Drug uptake in C57BL/6 mouse brain at 2 umol/kg, iv dosed in N-methyl pyrrolidone/blank plasma (10:90 v/v) measured 1 hr post dosing by LC/MS/MS analysis; conditions: in vivo; method in brief: as §4
# [18] = Ratio of drug uptake in brain to blood in C57BL/6 mouse at 2 umol/kg, iv dosed in N-methyl pyrrolidone/blank plasma (10:90 v/v) measured 1 hr post dosing by LC/MS/MS analysis; method in brief: as §4
# Brain [19] = assay: Drug uptake in C57BL/6 mouse brain at 6 umol/kg, po dosed in carboxymethyl cellulose 0.5% w/v in water/Tween 80 (99.5/0.5, v/v) measured 1 hr post dosing by LC/MS/MS analysis; conditions: in vivo; method in brief: as §1
# [20] = Ratio of drug uptake in brain to blood in C57BL/6 mouse at 60 umol/kg, po dosed in carboxymethyl cellulose 0.5% w/v in water/Tween 80 (99.5/0.5, v/v) measured 4 hrs post dosing by LC/MS/MS analysis; method in brief: as §1
# Brain [21] = assay: Drug uptake in C57BL/6 mouse brain at 6 umol/kg, po dosed in carboxymethyl cellulose 0.5% w/v in water/Tween 80 (99.5/0.5, v/v) measured 4 hrs post dosing by LC/MS/MS analysis; conditions: in vivo; method in brief: as §1
# [22] = Drug uptake in C57BL/6 mouse blood at 2 umol/kg, iv dosed in N-methyl pyrrolidone/blank plasma (10:90 v/v) measured 1 hr post dosing by LC/MS/MS analysis; conditions: read-out: Drug uptake; method in brief: as §4
structure (smiles),measurement,setting,value
CC(C)(C)c1cccc(CN[C@H]2CS(=O)(=O)C[C@@H](Cc3cc(F)c(N)c(OC(C(F)(F)F)C(F)(F)F)c3)[C@@H]2O)c1,concentration at 4 h,[1],30 nM
same,Kp at 4 h,[2],0.8
same,concentration at 1 h,[3],470 nM
same,Kp at 4 h,[4],0.3
same,Drug uptake,Brain [5],0.01 nmol/g
same,Drug uptake,Brain [6],0.15 nmol/g
same,concentration at 1 h,[7],60 nM
same,Drug uptake,Brain [8],0.02 nmol/g
same,Kp at 1 h,[9],0.5
same,Kp at 1 h,[10],0.3
CC(C)(C)c1cccc(CN[C@H]2CS(=O)(=O)C[C@@H](Cc3cc(F)c(N)c(OCC(F)(F)F)c3)[C@@H]2O)c1,AUC(0-inf),[11],14.8 µM·h
same,Kp at 1 h,[12],0.3
same,concentration at 1 h,[13],4100 nM
same,concentration at 4 h,[14],10 nM
same,Drug uptake,Brain [15],0.55 nmol/g
same,AUC(0-inf),[16],0.466 µM·h
same,Drug uptake,Brain [17],0.11 nmol/g
same,Kp at 1 h,[18],1.8
same,Drug uptake,Brain [19],0.08 nmol/g
same,Kp at 4 h,[20],0.3
same,Drug uptake,Brain [21],0.11 nmol/g
same,concentration at 1 h,[22],60 nM
